Measurements: ChEMBL document CHEMBL4138068, “Aryl-alkyl-lysines: small molecular membrane-active antiplasmodial agents” (Medchemcomm, 2017)

Columns and labels:
[1] = Selectivity index, ratio of HC50 for haemolytic activity in human erythrocytes to IC50 for antimalarial activity against Plasmodium falciparum 3D7 cultured in human O+ erythrocytes; assay type: toxicity, cell-based; details: read-out: Selectivity Index
[2] = system: Plasmodium falciparum; assay: Antimalarial activity against […] Plasmodium falciparum MRC2 cultured in human O+ erythrocytes assessed as reduction in parasite growth incubated for 48 hrs by SYBR green I based fluorescence assay; assay type: functional, organism-based; details: MRC2, 48 h
Summary of the method: (§1)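 Sorbitol-synchronized ring-stage cultures (2% haematocrit, 1% parasitaemia) exposed for 48 h to serial dilutions in complete RPMI, top concentration 10µM. CQ was the positive control and drug-free wells the negative control. Growth was read by SYBR Green I lysis buffer, 1 h at 37°C in the dark, fluorescence ex 485/em 530 nm. IC50 came from sigmoidal curve fits, checked by Giemsa smears.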

[3] = system: Plasmodium falciparum; assay: Antimalarial activity against […] Plasmodium falciparum RKL9 cultured in human O+ erythrocytes assessed as reduction in parasite growth incubated for 48 hrs by SYBR green I based fluorescence assay; assay type: functional, organism-based; details: RKL9, 48 h; summary of the method: as §1
[4] = system: Plasmodium falciparum; assay: Antimalarial activity against Plasmodium falciparum 3D7 cultured in human O+ erythrocytes assessed as reduction in parasite growth incubated for 48 hrs by SYBR green I based fluorescence assay; assay type: functional, organism-based; details: 3D7, 48 h
Summary of the method: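 Sorbitol-synchronized ring-stage cultures (2% haematocrit, 1% parasitaemia) were exposed to serial dilutions in complete RPMI, top concentration 10 µM, for 48 h. Chloroquine served as positive control and no compound as negative control. Lysis buffer with SYBR Green I (Tris pH 7.5, EDTA, saponin, Triton X-100) was added for 1 h in the dark at 37°C. Fluorescence was read at ex 485/em 530 nm, and IC50 came from sigmoidal curves, checked against Giemsa smears.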

[5] = system: Mus musculus; assay: Toxicity in Plasmodium berghei ANKA infected in Swiss-Harlan mouse model of cerebral malaria assessed as induction of prolonged malaise at 30 mg/kg, ip for 4 days dosed 2 hrs post infection and measured 5 days post infection by Giemsa staining based Peter's 4 day test; assay type: organism-based; details: in vivo, 120 h
[6] = system: Mus musculus; assay: Toxicity in Plasmodium berghei ANKA infected in Swiss-Harlan mouse model of cerebral malaria assessed as induction of mouse death at 30 mg/kg, ip for 4 days dosed 2 hrs post infection and measured 5 days post infection by Giemsa staining based Peter's 4 day test; assay type: organism-based; details: in vivo, 120 h
[7] = system: Mus musculus; assay: Toxicity in Balb/c mouse assessed as effect on blood electrochemical balance by measuring chloride level at 20 mg/kg, iv; assay type: organism-based; details: in vivo
[8] = Toxicity in Balb/c mouse at 5.5 to 175 mg/kg, iv for 14 days; assay type: organism-based; details: in vivo
Summary of the method: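 Female Balb/c mice, 6-8 weeks old, dosed intravenously in PBS at 175, 55, 17.5 and 5.5 mg/kg. Adverse effects were observed directly for 4 h and mortality for 14 days. LD50 was calculated from survival with the Spearman-Karber equation.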

[9] = system: Plasmodium berghei; assay: (§2) Antimalarial activity against Plasmodium berghei ANKA infected in Swiss-Harlan mouse model of cerebral malaria assessed as reduction in parasitemia at 20 mg/kg, ip for 4 days dosed 2 hrs post infection and measured 5 days post infection by Giemsa staining based Peter's 4 day test; assay type: functional; design: scale not given: the % may be the effect or the level left
Summary of the method: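 Female Swiss mice (6-8 weeks) were infected IP with 10⁷ P. berghei ANKA-parasitized RBCs. Two hours later, groups (n=4) received 20 mg/kg IP or PBS control, repeated every 24 h for four days. Parasitemia was read on day 5 from Giemsa-stained tail-blood smears, and survival was followed until death.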

[10] = system: Mus musculus; assay: Toxicity in Balb/c mouse assessed as effect on creatinine level level at 17.5 mg/kg, iv; details: in vivo
[11] = system: Mus musculus; assay: Toxicity in Balb/c mouse assessed as effect on ALT level level at 20 mg/kg, iv; assay type: organism-based; details: in vivo
[12] = system: Plasmodium berghei; assay: as §2, with “time duration for complete mouse mortality” for “reduction in parasitemia”, “test (reference value: =<7 days)” for “test”; assay type: functional
Summary of the method: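 Female Swiss mice, 6-8 weeks old, infected IP with 10⁷ P. berghei ANKA parasitized RBCs. Starting 2 h post-infection, 20 mg/kg IP (PBS vehicle; PBS-only controls) every 24 h for four days, n=4. Day-5 parasitemia read from Giemsa-stained tail-blood smears; survival followed until death.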

[13] = system: Mus musculus; assay: Toxicity in Balb/c mouse assessed as effect on AST level level at 20 mg/kg, iv; assay type: organism-based; details: in vivo
[14] = system: Mus musculus; assay: Toxicity in Balb/c mouse assessed as effect on urea nitrogen level level at 20 mg/kg, iv; assay type: organism-based; details: in vivo
[15] = Haemolytic activity in human erythrocytes assessed as induction of hemolysis incubated for 1 hr; assay type: cell-based, Erythrocyte
Summary of the method: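 Human erythrocytes from fresh heparinized blood were suspended at 5 vol% in PBS (pH 7.4), mixed 3:1 with serially diluted compound, and incubated 1 h at 37°C. Controls were no compound and 1 vol% Triton X-100. After centrifugation, supernatant A540 gave % haemolysis relative to the Triton control. HC50 is the mean ± SEM of at least two independent experiments, each run in triplicate.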

[16] = system: Mus musculus; assay: Toxicity in Balb/c mouse assessed as effect on blood electrochemical balance by measuring potassium level at 20 mg/kg, iv; assay type: organism-based; details: in vivo
[17] = system: Mus musculus; assay: Toxicity in Balb/c mouse assessed as effect on blood electrochemical balance by measuring sodium level at 20 mg/kg, iv; assay type: organism-based; details: in vivo

Compound CCCCCCN(Cc1cccc2ccccc12)C(=O)C(CCCCNC(=O)OC(C)(C)C)NC(=O)OC(C)(C)C.O=C(O)C(F)(F)F.O=C(O)C(F)(F)F (stereo not given) has a selectivity ratio [1] of 850, an IC50 [2] of 5000 nM and an IC50 [3] of 1400 nM. For the same compound, the IC50 [4] was 1000 nM, the Activity [5] was “Toxic” and the Activity [6] was “Toxic”. For the same compound, the Activity [7] was “Non-Toxic”, the LD50 at 336 h [8] was 98 mg/kg and the Activity [9] was 60%. For the same compound, the Activity [10] was “Non-Toxic”, the Activity [11] was “Non-Toxic” and the Time [12] was 12 days. The Activity [13] was “Non-Toxic”, the Activity [14] was “Non-Toxic” and the HC50 at 1 h [15] was 850 µM. For the same compound, the Activity [16] was “Non-Toxic” and the Activity [17] was “Non-Toxic”.

CCCCCCCCN(Cc1ccccc1)C(=O)C(CCCCNC(=O)OC(C)(C)C)NC(=O)OC(C)(C)C (stereo not given) gave a selectivity ratio [1] of 141, an IC50 [4] of 4000 nM and an HC50 at 1 h [15] of 564 µM.

Work on CCCCCCCCN(Cc1cccc2ccccc12)C(=O)C(CCCCNC(=O)OC(C)(C)C)NC(=O)OC(C)(C)C (stereo not given) yielded a selectivity ratio [1] of 32, an IC50 [4] of 3000 nM and an HC50 at 1 h [15] of 96 µM.

In the case of CCCCCCN(Cc1ccccc1)C(=O)C(CCCCNC(=O)OC(C)(C)C)NC(=O)OC(C)(C)C (stereo not given), the IC50 [4] is reported as > 5000 nM and the HC50 at 1 h [15] is reported as > 1000 µM.
